The text below walks through data of ChEMBL document CHEMBL5038617, “1,2,4-Triazole-3-thione compounds with a 4-ethyl alkyl/aryl sulfide substituent are broad-spectrum metallo-β-lactamase inhibitors with re-sensitization activity” (Eur J Med Chem, 2021).

Data set [1] deals with Bacteria. Description: Inhibition of bacterial Metallo-beta-lactamase VIM-2 (unknown origin) assessed as substrate hydrolysis at 100 uM using meropenem as substrate by UV-visible spectrometry analysis. Summed up:
(§1)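 Purified MBL enzyme at 1–70 nM final, in 50 mM HEPES pH 7.5 at 30 °C with 0.5% DMSO. Reporter substrate 150 µM imipenem or meropenem; hydrolysis read at 300 nm. […] Ki measured when inhibition exceeded 75%, by competitive-model v0/vi vs [I] slope or Dixon plot. Some runs used 10 min enzyme–inhibitor preincubation. Triplicate.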

Data set [2] relates to Bacteria. Description: Inhibition of bacterial New Delhi metallo-beta-lactamase 1 (unknown origin) assessed as substrate hydrolysis at 100 uM using meropenem as substrate by UV-visible spectrometry analysis. Summed up:
as §1

The subject of data set [3] is Bacteria. Description: Inhibition of bacterial Metallo-beta-lactamase VIM-1 (unknown origin) assessed as substrate hydrolysis at 25 uM using meropenem as substrate by UV-visible spectrometry analysis. Summed up: as §1
Data set [4] deals with Bacteria. Description: Inhibition of bacterial Metallo-beta-lactamase VIM-4 (unknown origin) assessed as substrate hydrolysis at 25 uM using meropenem as substrate by UV-visible spectrometry analysis. The method in brief: as §1
For data set [5], the system named is Bacteria. Description: Inhibition of bacterial Metallo-beta-lactamase IMP-1 (unknown origin) assessed as substrate hydrolysis at 100 uM using meropenem as substrate by UV-visible spectrometry analysis. Summed up:
as §1

Data set [6] can be described thus: Inhibition of bacterial New Delhi metallo-beta-lactamase 1 (unknown origin) assessed as substrate hydrolysis using meropenem as substrate by UV-visible spectrometry analysis. Details: species or system Bacteria. The method in brief: as §1
A short description of data set [7]: Cytotoxicity against human PBMC cells assessed as cell viability measured after 24 hrs by flowcytometry method. The class given is toxicity, cell-based. The conditions noted are these: for IC50: pbmc. The method in brief:
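PBMC from four individual donors were isolated by density centrifugation, frozen, thawed and resuspended at 1.10e6/mL in RPMI with 10% FBS. Compound added from 20 mM DMSO stock by serial dilution in RPMI; final concentrations 500–7.8 µM, in duplicate. After 24 h, live cells counted by flow cytometry using FSC/SSC gating. IC50 calculated for each donor.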

A short description of data set [8]: Inhibition of bacterial Metallo-beta-lactamase VIM-1 (unknown origin) assessed as substrate hydrolysis using meropenem as substrate by UV-visible spectrometry analysis. Also on record: species or system Bacteria. The method in brief:
as §1

Data set [9] is described as follows: Inhibition of bacterial Metallo-beta-lactamase VIM-2 (unknown origin) assessed as substrate hydrolysis using meropenem as substrate by UV-visible spectrometry analysis. Also on record: species or system Bacteria. The method in brief:
as §1

Data set [10] concerns Klebsiella pneumoniae. Kind of data set: Synergistic antibacterial activity against Klebsiella pneumonia VA 416/02 clinical isolate strain producing Metallo-beta-lactamase VIM-4 assessed as meropenem MIC in presence of meropenem incubated for 24 hrs by broth microdilution method. The conditions noted are these: VA 416/02, 24 h. For orientation: Broth dilution looks for growth in wells or tubes with falling amounts of substance.

The test system of data set [11] is A549. Kind of data set: Cytotoxicity against human A549 cells assessed as cell viability measured after 48 hrs by RealTime-glo MT assay. The data set is classed as functional, cell-based. The settings on record: A549, 48 h. The method in brief: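 A549 cells incubated up to 48 h in DMEM with varying compound concentrations. Viable cell number read by bioluminescent real-time viability assay (NanoLuc luciferase with cell-permeant prosubstrate). Viability expressed relative to DMSO-only control culture, and IC50 derived.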

In data set [12] the test system is Klebsiella pneumoniae. Description: Synergistic antibacterial activity against Klebsiella pneumonia 7023 clinical isolate strain producing Metallo-beta-lactamase VIM-1 assessed as meropenem MIC in presence of meropenem incubated for 24 hrs by broth microdilution method. The data set is classed as functional. The method in brief: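 CLSI broth microdilution in Mueller-Hinton broth with 5 × 10^4 CFU/well. Meropenem two-fold serial dilutions tested with and without inhibitor fixed at 32 µg/mL, inhibitor added before antibiotic. DMSO ≤1%. […] Growth controls included. Triplicate.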

A short description of data set [13]: Inhibition of bacterial Metallo-beta-lactamase VIM-4 (unknown origin) assessed as substrate hydrolysis using meropenem as substrate by UV-visible spectrometry analysis. Also on record: species or system Bacteria. The method in brief:
as §1

Data set [14] has as its system HeLa. Description: Cytotoxicity against human HeLa cells assessed as LDH release measured after 24 hrs by CytoTox96 nonradioactive assay. The class given is functional, cell-based. The method in brief:
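HeLa cells (20,000/well) incubated 24 h at 37 °C, 5% CO2 in DMEM with 10% FBS, 4.5 mg/mL glucose and 2 mM L-glutamine, with compound up to 250 µM. LDH release measured. Medium-only control and Triton X-100 maximum-release control included. % cytotoxicity = 100 × sample/maximum release. IC50 taken as 50% cytotoxicity.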
(In general: Release of lactate dehydrogenase indicates damage to the cell membrane.)

Data set [15] can be described thus: Inhibition of bacterial Metallo-beta-lactamase IMP-1 (unknown origin) assessed as substrate hydrolysis using meropenem as substrate by UV-visible spectrometry analysis. Details: species or system Bacteria. The method in brief: as §1
The subject of data set [16] is Bacteria. Description: Inhibition of bacterial Metallo-beta-lactamase VIM-2 (unknown origin) assessed as substrate hydrolysis at 25 uM using meropenem as substrate by UV-visible spectrometry analysis. The method in brief:
as §1

Data set [17] concerns Bacteria. Kind of data set: Inhibition of bacterial Metallo-beta-lactamase IMP-1 (unknown origin) assessed as substrate hydrolysis at 25 uM using meropenem as substrate by UV-visible spectrometry analysis. Summed up: as §1
The target of data set [18] is Hydroxyacylglutathione hydrolase, mitochondrial (Homo sapiens, UniProt Q16775). Kind of data set: Inhibition of recombinant human Glyoxalase-2 assessed as reduction of substrate level using S-D-lactoylglutathione as substrate by spectrophotometric method. The method in brief:
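Recombinant human glyoxalase II (5–25 nM) in 100 mM MOPS pH 7.2 at 25 °C. Substrate S-D-lactoylglutathione loss followed at 240 nm (ε 3.1 mM−1cm−1). Inhibitor in DMSO added to the substrate mix, and the reaction started with enzyme. Duplicate.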

Consider `S=c1[nH]nc(Cc2ccc3ccccc3c2)n1CCSCc1ccccc1`, for which the inhibition in data set [1] is below 30%; in data set [2] it was below 30%; in data set [3], below 15%; in [4], 23%; in [5], 70%.

For the molecule `Cn1cccc1-c1n[nH]c(=S)n1CCSCc1ccccc1`, the Ki amounted to 28 µM in data set [6]; 230 nM in [8]; 340 nM in [9]; 250 nM in data set [13]; 9.04 µM in data set [15]. For the same molecule, the IC50 result is “Non-Toxic” in [7], above 250 µM in data set [11] and above 250 µM in [14]. Further, the minimal inhibitory concentration (MIC) was 1 µg/mL in data set [10] and 2 µg/mL in data set [12]. Further, the inhibition in data set [2] stood at 75%.

With `O=[N+]([O-])c1ccc(O)c(CSCCn2c(-c3ccccc3)n[nH]c2=S)c1`, the Ki is 11.9 µM in [6], 580 nM in [8], 210 nM in [9] and 250 nM in [13]. For the same molecule, in data set [7] (human, PBMC cells), the 50% inhibitory concentration (IC50) at 24 h is above 500 µM. In addition, the MIC in [10] stood at 4 µg/mL; in [12] it was 1 µg/mL. For the same molecule, the IC50 was 125 µM in data set [11] and above 250 µM in data set [14]. For the same molecule, the inhibition in [5] is 62%.

With `S=c1[nH]nc(-c2ccc(-c3ccccc3)cc2)n1CCSCc1ccccc1`, the inhibition in [1] was below 30%; in data set [2] it was below 30%; in [3], below 15%; in [4], below 15%; in data set [5] it was 60%.

Regarding `S=c1[nH]nc(-c2cccc(-c3ccccc3)c2)n1CCSCc1ccccc1`, the inhibition in data set [16] is below 15%; in data set [2], below 30%; in data set [17] it was 21%. The minimal inhibitory concentration (MIC) in [10] and in data set [12] was 16 µg/mL throughout. The Ki in data set [13] was 890 nM.

On to `S=c1[nH]nc(-c2ccccc2)n1CCSCc1ccccc1`, for which the Ki in data set [6] was determined as 22.3 µM; in data set [8], 210 nM; in data set [9] it was 240 nM; in [13], 310 nM; in data set [15], 19.6 µM. Further, the values for the 50% inhibitory concentration (IC50) in data set [18], in data set [7] and in data set [14] were 52 µM, “Non-Toxic” and 152 µM, respectively. The MIC in data set [10] stood at 4 µg/mL; in [12], 2 µg/mL.

The term inhibition denotes the change of the read-out against control, counted positive when it falls. Broadly, the Ki is the dissociation constant of the complex between target and ligand, obtained from inhibition or displacement. What is called IC50 is the concentration that gives 50% inhibition. A word on the MIC: it is the least concentration at which growth counts as inhibited.
